Measured values as given in ChEMBL document CHEMBL1142695, “Discovery of functionally selective 7,8,9,10-tetrahydro-7,10-ethano-1,2,4-triazolo[3,4-a]phthalazines as GABA A receptor agonists at the alpha3 subunit” (J Med Chem, 2005).

Experiments:
Assay type in all cases: cell-based
[1] = molecular target: T1, GABA-A receptor; alpha-2/beta-3/gamma-2 (Homo sapiens, UniProt P18507+P28472+P47869); test: Inhibition of [3H]Ro-151788 binding to recombinant human gamma-aminobutyric acid A receptor alpha-2-beta-3-gamma-2 subtype expressed in L (tk-) cells
T1 sequence (P18507 whole entry): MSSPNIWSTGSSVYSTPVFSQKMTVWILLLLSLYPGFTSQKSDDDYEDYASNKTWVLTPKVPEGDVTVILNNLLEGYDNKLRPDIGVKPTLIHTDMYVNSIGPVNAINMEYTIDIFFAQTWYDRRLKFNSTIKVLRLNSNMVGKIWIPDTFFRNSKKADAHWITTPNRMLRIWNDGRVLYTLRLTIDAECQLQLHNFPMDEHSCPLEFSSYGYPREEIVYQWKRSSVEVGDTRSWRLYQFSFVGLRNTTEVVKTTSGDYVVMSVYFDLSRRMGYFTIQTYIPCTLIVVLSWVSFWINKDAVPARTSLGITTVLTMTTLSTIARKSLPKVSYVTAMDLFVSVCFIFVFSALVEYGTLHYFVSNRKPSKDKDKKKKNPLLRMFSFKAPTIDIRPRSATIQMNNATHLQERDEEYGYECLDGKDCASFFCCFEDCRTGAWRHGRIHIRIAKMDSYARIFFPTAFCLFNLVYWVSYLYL
T1 sequence (P28472 whole entry): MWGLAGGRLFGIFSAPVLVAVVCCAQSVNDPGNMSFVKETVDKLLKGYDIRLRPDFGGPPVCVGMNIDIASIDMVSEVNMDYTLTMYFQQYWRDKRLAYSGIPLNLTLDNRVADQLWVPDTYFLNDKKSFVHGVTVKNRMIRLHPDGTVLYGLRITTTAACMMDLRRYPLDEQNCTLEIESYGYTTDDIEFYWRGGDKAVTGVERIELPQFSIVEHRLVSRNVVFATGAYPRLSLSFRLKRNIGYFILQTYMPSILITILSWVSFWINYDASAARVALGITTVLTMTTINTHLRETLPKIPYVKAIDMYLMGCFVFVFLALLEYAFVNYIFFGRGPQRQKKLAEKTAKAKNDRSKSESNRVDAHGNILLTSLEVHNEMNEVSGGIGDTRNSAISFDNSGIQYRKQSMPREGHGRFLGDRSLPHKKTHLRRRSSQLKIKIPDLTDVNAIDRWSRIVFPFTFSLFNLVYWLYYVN
T1 sequence (P47869 whole entry): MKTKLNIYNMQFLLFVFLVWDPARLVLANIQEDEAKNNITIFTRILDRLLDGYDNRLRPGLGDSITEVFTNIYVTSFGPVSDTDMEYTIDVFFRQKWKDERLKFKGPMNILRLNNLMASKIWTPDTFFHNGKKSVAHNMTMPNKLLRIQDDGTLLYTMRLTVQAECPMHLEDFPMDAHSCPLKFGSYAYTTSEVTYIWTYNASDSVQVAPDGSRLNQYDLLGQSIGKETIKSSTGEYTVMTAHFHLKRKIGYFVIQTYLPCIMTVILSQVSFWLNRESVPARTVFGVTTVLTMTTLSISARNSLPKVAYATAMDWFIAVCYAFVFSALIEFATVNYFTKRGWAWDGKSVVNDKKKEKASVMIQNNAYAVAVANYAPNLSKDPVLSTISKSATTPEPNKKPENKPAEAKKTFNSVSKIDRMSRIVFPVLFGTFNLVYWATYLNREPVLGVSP

[2] = molecular target: T2, GABA-A receptor; alpha-1/beta-3/gamma-2 (Homo sapiens, UniProt P14867+P18507+P28472); test: Inhibition of [3H]Ro-151788 binding to recombinant human gamma-aminobutyric-acid A receptor alpha-1-beta-3-gamma-2 subtype expressed in L (tk-) cells
T2 sequence (P14867 whole entry): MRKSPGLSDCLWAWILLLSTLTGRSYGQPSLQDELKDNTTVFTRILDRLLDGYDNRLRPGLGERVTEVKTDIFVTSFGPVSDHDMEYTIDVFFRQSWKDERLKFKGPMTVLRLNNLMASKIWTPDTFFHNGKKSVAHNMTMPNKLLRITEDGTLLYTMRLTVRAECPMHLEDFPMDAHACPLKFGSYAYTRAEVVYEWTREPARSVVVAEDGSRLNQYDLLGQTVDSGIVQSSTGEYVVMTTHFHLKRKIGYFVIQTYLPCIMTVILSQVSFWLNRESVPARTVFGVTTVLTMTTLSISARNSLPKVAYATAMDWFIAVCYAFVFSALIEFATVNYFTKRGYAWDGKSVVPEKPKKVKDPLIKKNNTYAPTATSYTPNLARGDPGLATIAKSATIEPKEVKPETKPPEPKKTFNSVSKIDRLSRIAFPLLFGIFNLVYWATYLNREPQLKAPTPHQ
T2 sequence (P18507 whole entry): T1 sequence (P18507 whole entry)
T2 sequence (P28472 whole entry): T1 sequence (P28472 whole entry)

[3] = molecular target: T3, GABA-A receptor; alpha-3/beta-3/gamma-2 (Homo sapiens, UniProt P18507+P28472+P34903); test: Inhibition of [3H]Ro-151788 binding to recombinant human gamma-aminobutyric-acid A receptor alpha-3-beta-3-gamma-2 subtype expressed in L (tk-) cells
T3 sequence (P18507 whole entry): T1 sequence (P18507 whole entry)
T3 sequence (P28472 whole entry): T1 sequence (P28472 whole entry)
T3 sequence (P34903 whole entry): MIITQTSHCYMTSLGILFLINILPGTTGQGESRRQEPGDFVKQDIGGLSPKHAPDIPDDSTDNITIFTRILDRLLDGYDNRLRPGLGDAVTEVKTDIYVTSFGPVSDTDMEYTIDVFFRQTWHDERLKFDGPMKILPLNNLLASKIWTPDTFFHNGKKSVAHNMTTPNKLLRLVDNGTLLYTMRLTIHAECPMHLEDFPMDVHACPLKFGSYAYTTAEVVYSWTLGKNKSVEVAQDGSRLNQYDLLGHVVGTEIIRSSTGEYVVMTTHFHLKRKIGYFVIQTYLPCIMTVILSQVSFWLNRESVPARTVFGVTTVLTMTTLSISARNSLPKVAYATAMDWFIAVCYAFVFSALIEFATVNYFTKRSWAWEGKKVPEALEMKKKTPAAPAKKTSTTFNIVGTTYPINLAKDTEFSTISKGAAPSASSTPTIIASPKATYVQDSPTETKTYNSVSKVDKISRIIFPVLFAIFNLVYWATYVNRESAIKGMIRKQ

[4] = molecular target: T4, GABA-A receptor; alpha-5/beta-3/gamma-2 (Homo sapiens, UniProt P18507+P28472+P31644); test: Inhibition of [3H]Ro-151788 binding to recombinant human gamma-aminobutyric-acid A receptor alpha-5-beta-3-gamma-2 subtype expressed in L (tk-) cells
T4 sequence (P18507 whole entry): T1 sequence (P18507 whole entry)
T4 sequence (P28472 whole entry): T1 sequence (P28472 whole entry)
T4 sequence (P31644 whole entry): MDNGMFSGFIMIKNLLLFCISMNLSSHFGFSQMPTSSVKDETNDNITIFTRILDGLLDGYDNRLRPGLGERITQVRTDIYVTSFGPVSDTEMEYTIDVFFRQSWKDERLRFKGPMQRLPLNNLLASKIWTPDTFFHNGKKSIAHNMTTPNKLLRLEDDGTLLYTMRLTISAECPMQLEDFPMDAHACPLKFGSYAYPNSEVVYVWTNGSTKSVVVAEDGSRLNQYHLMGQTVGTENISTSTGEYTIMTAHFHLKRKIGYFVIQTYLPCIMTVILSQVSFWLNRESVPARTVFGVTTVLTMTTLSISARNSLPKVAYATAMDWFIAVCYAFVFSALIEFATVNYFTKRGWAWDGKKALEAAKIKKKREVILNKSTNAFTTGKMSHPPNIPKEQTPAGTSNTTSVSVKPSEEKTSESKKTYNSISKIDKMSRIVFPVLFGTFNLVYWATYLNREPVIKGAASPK

[5] = molecular target: GABA-A receptor; alpha-1/beta-3/gamma-2 (Homo sapiens) (UniProt P14867+P18507+P28472); test: Efficacy was measured as modulation of the current in response to GABA at hGABA alpha-1-beta-3-gamma-2 receptor expressed in Xenopus oocytes; conditions: Oocyte
Procedure, shortened: (§1)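 Two-electrode voltage clamp on Xenopus oocytes expressing each receptor combination. […] Value is percent increase or decrease of the EC20 GABA current.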

[6] = molecular target: GABA-A receptor; alpha-2/beta-3/gamma-2 (Homo sapiens) (UniProt P18507+P28472+P47869); test: Efficacy was measured as modulation of the current in response to GABA at hGABA alpha-2-beta-3-gamma-2 receptor expressed in Xenopus oocytes; conditions: Oocyte; procedure, shortened: as §1
[7] = molecular target: GABA-A receptor; alpha-3/beta-3/gamma-2 (Homo sapiens) (UniProt P18507+P28472+P34903); test: Efficacy was measured as modulation of the current in response to GABA at hGABA alpha-3-beta-3-gamma-2 receptor expressed in Xenopus oocytes; conditions: Oocyte; procedure, shortened: as §1
[8] = molecular target: GABA-A receptor; alpha-5/beta-3/gamma-2 (Homo sapiens) (UniProt P18507+P28472+P31644); test: Efficacy was measured as modulation of the current in response to GABA at hGABA alpha-5-beta-3-gamma-2 receptor expressed in Xenopus oocytes; conditions: Oocyte; procedure, shortened: as §1

| SMILES | Ki [1] | Ki [2] | Ki [3] | Ki [4] | Efficacy [5] | Efficacy [6] | Efficacy [7] | Efficacy [8] |
| --- | --- | --- | --- | --- | --- | --- | --- | --- |
| Cn1cnc(COc2nn3c(-c4ccccc4)nnc3c3c2C2CCC3CC2)n1 | 16 nM | 31 nM | 8 nM | 2.1 nM | 26% | 16% | 88% | 26% |
| Cc1ccc(-c2nnc3c4c(c(OCc5ccccn5)nn23)C2CCC4CC2)cc1 | 120 nM | 310 nM | 32 nM | 4.7 nM | 9% | 14% | 40% | 6% |
| CN1C(=O)CN=C(c2ccccc2)c2cc(Cl)ccc21 |  |  |  |  | 103% | 138% | 118% | 106% |
| c1ccc(-c2nnc3c4c(c(OCc5ccccn5)nn23)C2CCC4CC2)cc1 | 26 nM | 71 nM | 13 nM | 1.2 nM |  |  |  | 18% |
| c1ccc(-c2nnc3c4c(c(OCc5cccnn5)nn23)C2CCC4CC2)cc1 | 14 nM | 33 nM | 8.5 nM | 0.88 nM | 64% | 35% | 57% | 39% |
| c1ccc(-c2nnc3c4c(c(OCc5nccc6ccccc56)nn23)C2CCC4CC2)cc1 | 7.5 nM | 29 nM | 4.5 nM | 0.69 nM | 45% |  | 14% |  |
| CN(C)Cc1cccc(COc2nn3c(-c4ccccc4)nnc3c3c2C2CCC3CC2)c1 | 64 nM | 190 nM | 24 nM | 4.5 nM |  |  | -16% | -25% |
| Cc1cc(C)n(COc2nn3c(-c4ccccc4)nnc3c3c2C2CCC3CC2)n1 | 7.5 nM | 23 nM | 2.3 nM | 0.26 nM | 31% |  | 7% | 1% |
| c1ccc(-c2nnc3c4c(c(OCc5ncc[nH]5)nn23)C2CCC4CC2)cc1 | 18 nM | 53 nM | 6.7 nM | 0.87 nM | 35% |  | 29% |  |
| N#Cc1cccc(COc2nn3c(-c4ccccc4)nnc3c3c2C2CCC3CC2)c1 | 180 nM | > 1000 nM | 66 nM | 7.8 nM | 23% |  | 38% | 23% |
| COc1ccc(-c2nnc3c4c(c(OCc5ccccn5)nn23)C2CCC4CC2)cc1 | 74 nM | 230 nM | 52 nM | 4.2 nM | 14% |  | 33% |  |
| c1ccc(Cn2ccnc2COc2nn3c(-c4ccccc4)nnc3c3c2C2CCC3CC2)cc1 | 1.7 nM | 0.81 nM | 2 nM | 0.21 nM | 73% |  | 100% |  |
| c1ccc(-c2nnc3c4c(c(OCc5ncccc5OCC5CC5)nn23)C2CCC4CC2)cc1 | 5.6 nM | 6.9 nM | 2.3 nM | 0.75 nM | 175% |  | 139% | 50% |
| c1ccc(-c2nnc3c4c(c(OCc5cccnc5)nn23)C2CCC4CC2)cc1 | 68 nM | 150 nM | 25 nM | 6.5 nM | 51% |  | 20% |  |
| c1ccc(COc2nn3c(-c4cccnc4)nnc3c3c2C2CCC3CC2)nc1 | 54 nM | 260 nM | 38 nM | 2.7 nM | 36% |  | 9% | 31% |
| CCCn1ncnc1COc1nn2c(-c3ccccc3)nnc2c2c1C1CCC2CC1 | 2.5 nM | 0.9 nM | 1.4 nM | 0.19 nM | 41% |  | 78% |  |
| c1ccc(-c2nnc3c4c(c(OCc5cscn5)nn23)C2CCC4CC2)cc1 | 21 nM | 68 nM | 10 nM | 1.2 nM | 33% |  | 33% |  |
